Source: PubChem BioAssay
KCNQ1 pot – potentiators or activators of human KCNQ1 potassium channel | P51787 | CHO-K1 KCNQ1, thallium flux FluxOR fluorescence; hits give high values | 0.35% of 310,000 active | B-score at 10 µM | AID 2648;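 active = fluorescence ratio B-score, a plate-corrected score, at least three library SD, with initial intensity B-score within 5 SD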
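assay system = CHO-K1 cells stably expressing KCNQ1 | medium = assay buffer, equal DMSO in all wells | timing = 37 °C overnight plating, 90-min dark dye load, 20-min compound pretreatment | measured by = kinetic FluxOR thallium fluorescence, 10-s 1-Hz baseline, 110-s post-stimulus read | measure = fluorescence change relative to baseline, converted to B score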
KCNK9 block – blocks the human KCNK9 two-pore domain potassium channel | 1.2% of 310,000 active | B-score at 10 µM | HEK293 KCNK9, FluxOR thallium flux fluorescence; hits give low values;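 active = ratio B-score over 3 SD below the library mean, with starting fluorescence within 5 SD of its mean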;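 note: negative B-score means less thallium flux so channel inhibition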
KCNQ1 block – human KCNQ1 channel inhibition; P51787; CHO-K1 KCNQ1, FluxOR thallium flux fluorescence; hits give high values; B-score at 10 µM; 1.3% of 310,000 active; AID 2642;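 active = compounds whose thallium flux B-score, printed positive for inhibition, exceeds three library SD while starting fluorescence stays within three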;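 note: channel opened by potassium depolarization with thallium stimulus after 20 min compound exposure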
KCNK3 inh – human KCNK3 channel inhibition, primary screen. CHO-KCNK3 thallium flux, FluxOR fluorescence; hits give low values. B-score at 10 µM. 0.84% of 340,000 active. AID 602410;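 active = B-score under library mean minus 4 SD, starting fluorescence ratio at most library mean plus 5 SD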;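 note: more negative B-score means stronger inhibition of thallium flux through KCNK3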
Target sequence (O14649 whole entry, looked up): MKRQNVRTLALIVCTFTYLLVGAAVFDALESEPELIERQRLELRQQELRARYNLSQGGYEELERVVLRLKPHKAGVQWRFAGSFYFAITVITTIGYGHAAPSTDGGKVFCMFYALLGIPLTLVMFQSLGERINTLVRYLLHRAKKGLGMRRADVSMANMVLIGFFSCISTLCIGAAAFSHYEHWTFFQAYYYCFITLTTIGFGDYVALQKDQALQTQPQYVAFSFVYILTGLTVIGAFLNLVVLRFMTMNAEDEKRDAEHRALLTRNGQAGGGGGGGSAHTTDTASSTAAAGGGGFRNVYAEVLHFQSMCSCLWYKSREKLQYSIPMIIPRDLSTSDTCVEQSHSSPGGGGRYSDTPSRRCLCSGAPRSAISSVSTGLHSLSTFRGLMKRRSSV
hERG rescue – shields human hERG channel from block by proarrhythmic agents. Q12809. CHO-hERG, FluxOR thallium flux, dofetilide IC70 present. activation (rescue from dofetilide block), less the hit threshold, % at 10 µM. 0.51% of 310,000 active. AID 1511;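 active = activation above the mean of controls blocked by dofetilide plus 5 SD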;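 note: thallium influx through hERG after potassium depolarization seen as dye fluorescence rise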
KCC2 mod – modulates chloride dependent transport by human KCC2; 2.2% of 190,000 active; KCC2 cells, thallium flux FluoZin-2 fluorescence; B-score of Tl+ flux slope (higher = more flux/activation; lower = inhibition) at 10 µM; Q9H2X9;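 active = thallium flux slope and its plate-corrected score both differing from the plate sample mean at a set confidence after two filtering rounds, in either direction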;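 note: slope of fluorescence scaled to starting intensity during 10 to 20 s after thallium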
* marks the source's active call; other numbers are inactive results. Hits are enriched below; roughly 4.1% of the tested compounds scored in any of these assays.

Screening COc1ccc(NC(=O)CSc2nc3nc(-c4cccs4)cc(C(F)(F)F)c3c(=O)[nH]2)c(OC)c1 returned KCNQ1 pot inactive, KCNK9 block inactive, KCNQ1 block 9*, KCNK3 inh inactive, hERG rescue -5 and KCC2 mod -1.5.
Cc1ccc(C(C)C)cc1OCC(=O)N1CCN(C(=O)c2ccco2)CC1 was read as KCNQ1 pot inactive, KCNK9 block inactive, KCNQ1 block inactive, KCNK3 inh inactive and hERG rescue -21.
Screening CC(=O)Nc1ccc(S(=O)(=O)NCc2csc(-c3cccnc3)n2)cc1 returned KCNQ1 pot inactive, KCNK9 block inactive, KCNQ1 block inactive, KCNK3 inh inactive, hERG rescue -5 and KCC2 mod 3.2*.
O=C(O)CSc1ccnc2cc(Cl)ccc12 was read as KCNQ1 pot inactive, KCNK9 block inactive, KCNQ1 block inactive, KCNK3 inh inactive, hERG rescue -3 and KCC2 mod 0.89.
`COc1cc(CCC(=O)Nc2ccc(C)c(S(=O)(=O)N3CCCCCC3)c2)cc(OC)c1OC` gave KCNK3 inh inactive.
COc1cc(-c2nc3ccc(N4CCN(C)CC4)cc3[nH]2)cc(OC)c1OC was read as KCNQ1 pot inactive, KCNK9 block inactive, KCNQ1 block inactive, KCNK3 inh inactive, hERG rescue 5.5* and KCC2 mod 0.52.
Screening CC(C)CC(=O)NC(=S)Nc1ccc(N2CCOCC2)c(Cl)c1 returned KCNQ1 pot inactive, KCNK9 block inactive, KCNQ1 block inactive, KCNK3 inh inactive, hERG rescue -10 and KCC2 mod 1.7.
CC12CCC(C/C1=N\N=C1\NC(=O)/C(=C\c3ccc(Cl)cc3)S1)C2(C)C (stereo not given) was read as KCNQ1 pot 21*, KCNK9 block inactive, KCNQ1 block inactive, KCNK3 inh inactive, hERG rescue 7.0* and KCC2 mod -0.09.
Screening COc1ccc(/C=N/N(Cc2ccccc2)c2ccccc2)cc1O returned KCNQ1 pot inactive, KCNK9 block inactive, KCNQ1 block 6*, KCNK3 inh inactive, hERG rescue -19 and KCC2 mod 0.69.
`COc1cccc(Oc2nc(N)ncc2[N+](=O)[O-])c1` gave KCNQ1 pot inactive, KCNK9 block inactive, KCNQ1 block inactive, KCNK3 inh inactive and hERG rescue -3.
For COc1ccc(NS(=O)(=O)c2cccc(C(=O)NNC(=O)c3ccc(=O)[nH]c3)c2)cc1 the results were KCNK3 inh inactive.
Screening COc1ccccc1Oc1ccc(NC(=O)Cc2ccccc2)cc1 returned KCNQ1 pot inactive, KCNK9 block inactive, KCNQ1 block inactive, KCNK3 inh inactive and hERG rescue -10.
Screening N#C/C(=C\c1cccnc1)C(=O)Nc1cccc(Cl)c1 returned KCNQ1 pot inactive, KCNK9 block inactive, KCNQ1 block inactive, KCNK3 inh inactive, hERG rescue 8.5* and KCC2 mod 1.2e-05.
S=c1nc(-c2ccccc2)[nH]c2ccccc12 was read as KCNQ1 pot 52*, KCNK9 block inactive, KCNQ1 block inactive, KCNK3 inh inactive, hERG rescue 113* and KCC2 mod 40*.
CC(C)(C)NC(=O)C(=O)NNC(=O)c1ccc(C(C)(C)C)cc1 was read as KCNQ1 pot 20*, KCNK9 block inactive, KCNQ1 block inactive, KCNK3 inh inactive, hERG rescue 15* and KCC2 mod 54*.
Screening CN(C(=O)c1cc2n(n1)C(C(F)(F)F)CC(c1ccco1)N2)c1ccccc1 (stereo not given) returned KCNQ1 pot inactive, KCNK9 block -6.7*, KCNQ1 block inactive, KCNK3 inh inactive, hERG rescue -3 and KCC2 mod 0.71.
COc1ccc(S(=O)(=O)Nc2nc3ccccc3s2)cc1OC was read as KCNQ1 pot inactive, KCNK9 block inactive, KCNQ1 block inactive, KCNK3 inh inactive, hERG rescue 4.7* and KCC2 mod -0.14.
CC(=O)Nc1ccc(SCCN2CC[C@@H](C(C)(C)C)CCC2=O)cc1 was read as KCNK3 inh inactive.
For Cn1c(-c2ccc3c(c2)OCO3)cnc1NCc1ccc(Cl)cc1 the results were KCNQ1 pot inactive, KCNK9 block inactive, KCNQ1 block 11*, KCNK3 inh inactive and hERG rescue -16.
For Cc1cccc(C(=O)NC(=S)NNC(=O)COc2ccc(Cl)cc2)c1 the results were KCNQ1 pot 59*, KCNK9 block inactive, KCNQ1 block inactive, KCNK3 inh inactive, hERG rescue -13 and KCC2 mod 47*.
`CCCCCCOc1ccc(N2C(=O)CC(N(CCc3ccc(S(N)(=O)=O)cc3)C(C)=O)C2=O)cc1` (stereo not given) gave KCNQ1 pot inactive, KCNK9 block inactive, KCNQ1 block inactive, KCNK3 inh inactive, hERG rescue -10 and KCC2 mod -0.27.
`Cc1cccc(CSC2=CS(=O)(=O)c3ccccc3N2)c1` gave KCNQ1 pot inactive, KCNK9 block inactive, KCNQ1 block inactive, KCNK3 inh inactive, hERG rescue -7 and KCC2 mod -3.2.
Screening Cc1ccc(Cl)cc1N1CCN(C(c2ccc(C#N)cc2)c2nnnn2C2CCCC2)CC1 (stereo not given) returned KCNK3 inh inactive.
CC(C)(C)C1(O)CC(C(F)(F)F)=NN1C(=O)Cc1ccc([N+](=O)[O-])cc1 (stereo not given) was read as KCNQ1 pot 12*, KCNK9 block inactive, KCNQ1 block inactive, KCNK3 inh inactive, hERG rescue -2 and KCC2 mod 0.45.
Screening O=C(CCN1CCc2ccccc21)c1ccc2c(c1)OCCO2 returned KCNQ1 pot inactive, KCNK9 block inactive, KCNQ1 block inactive, KCNK3 inh inactive, hERG rescue -8 and KCC2 mod -1.5.
For O=[N+]([O-])c1cccc(NC(=S)NCCc2ccccc2)c1 the results were KCNQ1 pot inactive, KCNK9 block inactive, KCNQ1 block 8*, KCNK3 inh inactive, hERG rescue -15 and KCC2 mod -0.55.
For CCCCOC(=O)c1ccc(NC(=S)NC(=O)c2c(Cl)cnn2CC)cc1 the results were KCNQ1 pot 75*, KCNK9 block inactive, KCNQ1 block inactive, KCNK3 inh inactive, hERG rescue 0 and KCC2 mod 23*.
`CN1N=C(C(=O)N=c2sc3ccccc3n2C)CCC1=O` gave KCNK3 inh inactive.
Screening CN1CCN(C(CNC(=O)Nc2ccc(Cl)cc2)c2ccc(F)cc2)CC1 (stereo not given) returned KCNQ1 pot inactive, KCNK9 block inactive, KCNQ1 block 6*, KCNK3 inh inactive and hERG rescue -11.
